Only a selection was taken, and hits are over-represented in it overall.
A1 apoptosis 2 = A1 inhibition read as caspase activation. MEF A1-2A-BIM cells, caspase-Glo luminescence, 3 h; percent of clofoctol response, DMSO zero. caspase activation, % (test concentration not listed). 24,000 tested, under 10 active. AID 2465; in the data active means caspase activation above about 5.9%
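Material: mouse embryonic fibroblasts co-expressing A1 and BIM (A1-2A-BIM), primed for A1 dependence / Quantity: 2500 cells/well / Buffer or medium: RPMI-1640 growth medium with 10% FBS / Doses: 50 nL compound per well, pinned / Schedule: 3 h compound exposure at 37 °C / Signal: Caspase-Glo luminescence (DEVD substrate) / Measure: Caspase-3/7 activation, seen as rise in luminescence signal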
T cruzi HTS = intracellular Trypanosoma cruzi inhibition; intracellular Trypanosoma cruzi in host cells, plate reader; activity score (inhibition), % at 5.01 µM; hit rate 4.9% among 22,000; AID 651903; in the data active means activity score above about 55%;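 further: parasites and compound incubated about four days before reading; 0% = median of neutral control wells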
INS-1E rescue = INS-1E beta cell protection from cytokine death; protection from cytokine-induced ATP loss, % at 10 µM; AID 488910; INS-1E cytokine-induced death, ATP luminescence, 48 h; normalised: neutral wells 0, positive control 100; hit rate 0.1% among 20,000;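 active means mean replicate protection from cytokine-induced ATP loss at least 50% and at least 75% of replicates each reaching 50%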
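Material: INS-1E rat cells; Quantity: 8000 cells/well; Buffer or medium: phenol-red-free RPMI with 5% fetal bovine serum; Probe or stimulus: cytokine cocktail of IFN-γ, TNF-α and IL-1β; Compound dosing: single test concentration per compound, delivered by pin transfer; Incubation: 48 h co-treatment, 10 min post-lysis read; Signal: CellTiter-Glo luminescence.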
* marks the source's active call; other numbers are inactive results; ? = inconclusive; · = not tested or not shown.

SMILES	A1 apoptosis 2	T cruzi HTS	INS-1E rescue
C[C@H]1CN([C@@H](C)CO)C(=O)Cc2cc(NS(=O)(=O)c3ccc(F)cc3)ccc2O[C@H]1CN(C)Cc1ccc(-c2ccccc2)cc1	1	30	-28
COC(=O)CCCCCCC(=O)N/N=C/c1ccc(F)c(Oc2ccccc2)c1	0	6	1
C[C@@H]1CN([C@H](C)CO)C(=O)c2cccc(NC(=O)c3nc4ccccc4s3)c2O[C@H]1CN(C)Cc1ccc(-c2ccccc2)cc1	-2	47	-20
O=C(N/N=C/c1cc(I)cc(I)c1O)c1ccccc1O	-3	82*	-105
C[C@H](CO)N1C[C@H](C)[C@@H](CN(C)Cc2ccc(Oc3ccccc3)cc2)Oc2ccc(NC(=O)Cc3cn(C)c4ccccc34)cc2CC1=O	-1	·	·
CC(C)(C)OC(=O)NC1(/C=N/NC(=O)c2ccccn2)CCCC1	·	-10	11
C[C@@H]1CN([C@@H](C)CO)C(=O)c2cccc(NC(=O)c3nc4ccccc4s3)c2O[C@H]1CN(C)C(=O)Nc1ccc(C(F)(F)F)cc1	1	84*	-11
CC(C)(C)OC(=O)NC/C=N/NC(=O)c1ccccn1	-1	12	-2
COc1ccc(NC(=O)Nc2ccc3c(c2)CC(=O)N([C@H](C)CO)C[C@@H](C)[C@@H](CN(C)Cc2ccc(Oc4ccccc4)cc2)O3)cc1	·	72*	-22
COc1ccc(NC(=O)Nc2ccc3c(c2)CC(=O)N([C@H](C)CO)C[C@H](C)[C@H](CN(C)Cc2ccc(Oc4ccccc4)cc2)O3)cc1	0	32	-37
O=C(CCCCCC(=O)N/N=C/c1cccnc1Cl)NO	2	·	·
C[C@@H]1CN([C@H](C)CO)C(=O)c2cccc(NC(=O)C3CCCCC3)c2O[C@H]1CN(C)Cc1ccc(C(F)(F)F)cc1	·	78*	-54
C[C@H](CO)N1C[C@H](C)[C@H](CN(C)Cc2ccc(C(F)(F)F)cc2)Oc2ccc(NS(=O)(=O)c3ccc(F)cc3)cc2C1=O	1	-7	-5
C[C@@H]1CN([C@H](C)CO)C(=O)c2cccc(NC(=O)Nc3ccc(C(F)(F)F)cc3)c2O[C@@H]1CN(C)Cc1ccc(-c2ccccc2)cc1	0	34	-59
C[C@@H]1CN([C@@H](C)CO)C(=O)Cc2cc(NS(=O)(=O)c3ccccc3)ccc2O[C@@H]1CN(C)Cc1ccc(C(F)(F)F)cc1	0	-7	5
C[C@@H]1CN([C@@H](C)CO)C(=O)c2cccc(NC(=O)c3nc4ccccc4s3)c2O[C@@H]1CN(C)Cc1ccccc1	·	36	-49
COc1ccc(COC[C@]23NC(=S)N[C@H](c4ccccc4O2)[C@H]3CO[Si](C)(C)C(C)(C)C)cc1	1	·	·
O=C(N/N=C/c1cc(Br)cc(Br)c1O)c1ccccn1	·	78*	-42
C[C@H](CO)N1C[C@H](C)[C@@H](CN(C)CC2CCCCC2)Oc2c(NC(=O)c3nc4ccccc4s3)cccc2C1=O	·	64*	-41
COc1ccc(Br)cc1/C=N/NC(=O)CCCCCCC(=O)Nc1ccccc1O	1	3	11
C[C@H](CO)N1C[C@H](C)[C@H](CN(C)Cc2ccc(C(F)(F)F)cc2)Oc2ccc(NC(=O)Cc3ccccc3)cc2CC1=O	0	?	6
C[C@H](CO)N1C[C@H](C)[C@H](CN(C)Cc2ccc(Oc3ccccc3)cc2)Oc2ccc(N(C)C)cc2CC1=O	·	34	-16
CC(C)(C)OC(=O)NC/C=N/NC(=O)CCCCCCC(=O)O	1	-17	11
COc1ccc(NC(=O)Nc2ccc3c(c2)CC(=O)N([C@@H](C)CO)C[C@H](C)[C@@H](CN(C)Cc2ccc(Oc4ccccc4)cc2)O3)cc1	0	62*	-40
C[C@H]1CN([C@@H](C)CO)C(=O)c2cccc(NC(=O)Nc3ccccc3)c2O[C@@H]1CN(C)Cc1ccc(Oc2ccccc2)cc1	0	34	-27
Cc1ccc(S(=O)(=O)Nc2cccc3c2O[C@H](CN(C)Cc2ccc(C(=O)Nc4ccccc4N)cc2)[C@@H](C)CN([C@@H](C)CO)C3=O)cc1	2	44	0
C[C@H](CO)N1C[C@H](C)[C@@H](CN(C)Cc2ccc3c(c2)OCO3)Oc2ccc(NS(=O)(=O)c3ccc(F)cc3)cc2C1=O	-1	59*	3

High-throughput results from PubChem.
